Four molecules from ChEMBL document CHEMBL1759912, “Ionic liquid promoted synthesis, antibacterial and in vitro antiproliferative activity of novel α-aminophosphonate derivatives” (Bioorg Med Chem Lett, 2011) can be followed below.

Active and inactive are the calls of the source. The rule behind the calls is not given here.

In assay [1] the test system is Salmonella typhi. Description: Antibacterial activity against ampicillin-resistant Salmonella typhi NCIM 2501 assessed as bacterial growth inhibition zone at […] after 24 hrs by disc diffusion method. The class given is functional, organism-based. As to conditions: Salmonella enterica subsp. enterica serovar Typhi. On the technique in general: In agar diffusion tests the substance spreads into inoculated agar from a disc or well.

Assay [2] has as its system Escherichia coli. Description: Antibacterial activity against ampicillin-resistant Escherichia coli NCIM 2645 assessed as bacterial growth inhibition zone after 24 hrs by disc diffusion method. The class given is functional, organism-based. The method in brief:
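Strains activated in nutrient broth, 24 h at their optimum growth temperature. Nutrient agar plates seeded with 100 μl mid-log culture. Sterile 6 mm filter paper discs each loaded with 10 μl of compound solution (10 mg/ml in DMSO, filter-sterilised) and left to diffuse 20 min. Plates incubated 24 h at growth temperature. Controls: ampicillin disc (positive), 10 μl DMSO disc (negative). Zone ≥7 mm counted as susceptible.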

Assay [3] relates to A549. Description: Induction of apoptosis in human A549 cells after 6 hrs. The class given is functional, cell-based.
Assay [4] deals with SK-MEL-2. Description: Antiproliferative activity against human SK-MEL-2 cells. The format is functional, cell-based. The method in brief: (§1)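 A549 and SK-MEL2 cells (from NCCS Pune) grown in DMEM with 5–10% FBS, penicillin and 4 mM L-glutamine at 37 °C, 5% CO2. Plates were seeded 24 h ahead and washed with serum-free medium. Cells were exposed to 0, 2, 4, 8, 16 and 20 μM for […], then cell proliferation was estimated. Results are % cell growth, averaged from triplicate cultures run twice.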

The subject of assay [5] is A549. Description: Antiproliferative activity against human A549 cells. The format is functional, cell-based. The procedure, abridged: as §1
Assay [6] concerns A549. Description: Antiproliferative activity against human A549 cells assessed as growth inhibition at 2 to 20 uM after 24 hrs. The class given is functional.
The test system of assay [7] is SK-MEL-2. Description: Induction of apoptosis in human SK-MEL-2 cells after 6 hrs. The class given is functional, cell-based.

As a reminder, the IC50 is the point on the concentration scale where inhibition reaches its midpoint.

`CCOP(=O)(OCC)C(Nc1ccc(I)cc1[N+](=O)[O-])c1ccc(Cl)cc1` (configuration not stated): the outcome in assay [1] was Active.

As for `CCOP(=O)(OCC)C(Nc1ccc(Cl)cc1[N+](=O)[O-])c1cccc(Cl)c1` (configuration not stated), the result in assay [1] and in assay [2] was Active.

Take `CCOP(=O)(OCC)C(Nc1ccc(Cl)cc1[N+](=O)[O-])c1c[nH]c2ccccc12` (configuration not stated): the result in assay [3], in assay [1], in assay [2] and in assay [7] was Active. Further, the concentration for half-maximal inhibition (IC50) in assay [4] amounted to 8.43 µM; in assay [5] it was 11.5 µM. For the same molecule, the “growth inhibition (GI)” value in assay [6] is on record as 80%.

Take `CCOP(=O)(OCC)C(Nc1ccc(Cl)cc1[N+](=O)[O-])c1ccc(OC)c(OC)c1` (configuration not stated): the outcome in assay [1] and in assay [2] was Active.
